From ChEMBL document CHEMBL1806362, “Synthesis of some new [1,2,4]triazolo[3,4-b][1,3,4]thiadiazines and [1,2,4]triazolo[3,4-b][1,3,4] thiadiazoles starting from 5-nitro-2-furoic acid and evaluation of their antimicrobial activity” (Bioorg Med Chem, 2011)
Converted amounts (≈) assume the structure as drawn. Each block holds one molecule with its values, some of them ahead of it.

Experiments:
Staphylococcus aureus = experiment: Antibacterial activity against Staphylococcus aureus after 24 hrs by broth dilution method; type: functional
Procedure, shortened: (§1)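 NCCLS broth dilution in 96-well microtitre plates. Inoculum adjusted with sterile saline to 1.0×10^5 c.f.u./ml. Compounds dissolved in DMSO, with a broth-plus-DMSO solvent control. Incubated 24 h at 37 °C. MIC is the lowest concentration without visible growth. For MBC, clear wells were plated on Mueller Hinton agar for 24 h at 37 °C; MBC is the lowest concentration with no colonies. Duplicates, repeated three times; values in μg/ml.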

Escherichia coli = experiment: Antibacterial activity against Escherichia coli after 24 hrs by broth dilution method; type: functional; procedure, shortened: as §1
HepG2 = experiment: Cytotoxicity against human HepG2 cells after 48 hrs by sulforhodamine B assay; type: functional, cell-based; details: HepG2, 48 h
Procedure, shortened: (§2)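 SRB assay. Cells seeded at 10⁴ cells/well and left 24 h to attach. Exposed to 0, 1, 2.5, 5 and 10 μg/ml for 48 h at 37 °C in humidified 5% CO₂. Fixed with trichloroacetic acid and stained 30 min with 0.4% SRB in 1% acetic acid. Washed with 1% acetic acid; bound dye extracted with Tris EDTA and absorbance read. IC50 taken from surviving fraction versus concentration curves.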

HCT-116 = experiment: Cytotoxicity against human HCT116 cells after 48 hrs by sulforhodamine B assay; type: functional, cell-based; details: HCT-116, 48 h; procedure, shortened: as §2

SMILES: O=[N+]([O-])c1ccc(-c2nnc3n2NC(c2ccc([N+](=O)[O-])o2)S3)o1 (stereo unspecified)
MBC (Staphylococcus aureus): 200 µg/mL (≈ 571 µM)
MIC (Staphylococcus aureus): 25 µg/mL (≈ 71.4 µM)
MBC (Escherichia coli): 200 µg/mL (≈ 571 µM)
MIC (Escherichia coli): 25 µg/mL (≈ 71.4 µM)

SMILES: O=[N+]([O-])c1ccc(-c2nnc3n2NC(c2cccs2)S3)o1 (stereo unspecified)
MBC (Staphylococcus aureus): 200 µg/mL (≈ 622 µM)
MIC (Staphylococcus aureus): 25 µg/mL (≈ 77.8 µM)
MBC (Escherichia coli): 200 µg/mL (≈ 622 µM)
MIC (Escherichia coli): 50 µg/mL (≈ 156 µM)

SMILES: CCCCNc1nn2c(-c3ccc([N+](=O)[O-])o3)nnc2s1
MBC (Staphylococcus aureus): 200 µg/mL (≈ 649 µM)
MIC (Staphylococcus aureus): 25 µg/mL (≈ 81.1 µM)
MBC (Escherichia coli): 100 µg/mL (≈ 324 µM)
MIC (Escherichia coli): 25 µg/mL (≈ 81.1 µM)

SMILES: O=[N+]([O-])c1ccc(-c2nnc3sc(Nc4ccccc4)nn23)o1
MBC (Staphylococcus aureus): 50 µg/mL (≈ 152 µM)
MIC (Staphylococcus aureus): 25 µg/mL (≈ 76.1 µM)
MBC (Escherichia coli): 100 µg/mL (≈ 305 µM)
MIC (Escherichia coli): 50 µg/mL (≈ 152 µM)
IC50 (HepG2): 4.23 µg/mL (≈ 12.9 µM)
IC50 (HCT-116): 4.38 µg/mL (≈ 13.3 µM)

SMILES: O=[N+]([O-])c1ccc(-c2nnc3sc(Nc4ccc(F)cc4)nn23)o1
MBC (Staphylococcus aureus): 50 µg/mL (≈ 144 µM)
MIC (Staphylococcus aureus): 25 µg/mL (≈ 72.2 µM)
MBC (Escherichia coli): 100 µg/mL (≈ 289 µM)
MIC (Escherichia coli): 25 µg/mL (≈ 72.2 µM)
IC50 (HepG2): 11.3 µg/mL (≈ 32.6 µM)
IC50 (HCT-116): 8.91 µg/mL (≈ 25.7 µM)

SMILES: O=[N+]([O-])c1ccc(C2=Nn3c(nnc3-c3ccc([N+](=O)[O-])o3)SC2)cc1
MBC (Staphylococcus aureus): 100 µg/mL (≈ 269 µM)
MIC (Staphylococcus aureus): 50 µg/mL (≈ 134 µM)
MBC (Escherichia coli): 200 µg/mL (≈ 537 µM)
MIC (Escherichia coli): 25 µg/mL (≈ 67.1 µM)

SMILES: CC1(C)S[C@@H]2[C@H](NC(=O)[C@H](N)c3ccccc3)C(=O)N2[C@H]1C(=O)O [AMPICILLIN]
MBC (Staphylococcus aureus): 50 µg/mL (≈ 143 µM)
MIC (Staphylococcus aureus): 25 µg/mL (≈ 71.5 µM)
MBC (Escherichia coli): 25 µg/mL (≈ 71.5 µM)
MIC (Escherichia coli): 12.5 µg/mL (≈ 35.8 µM)

SMILES: COc1cccc2c1C(=O)c1c(O)c3c(c(O)c1C2=O)C[C@@](O)(C(=O)CO)C[C@@H]3O[C@H]1C[C@H](N)[C@H](O)[C@H](C)O1 [DOXORUBICIN]
IC50 (HepG2): 5.5 µg/mL (≈ 10.1 µM)
IC50 (HCT-116): 3.73 µg/mL (≈ 6.86 µM)

More lines, main results first:

MIC (Staphylococcus aureus): 50 µg/mL (≈ 220 µM)
MIC (Escherichia coli): 25 µg/mL (≈ 110 µM)
SMILES: Nn1c(S)nnc1-c1ccc([N+](=O)[O-])o1
MBC (Staphylococcus aureus): 200 µg/mL (≈ 880 µM)
MBC (Escherichia coli): 200 µg/mL (≈ 880 µM)

MIC (Staphylococcus aureus): 25 µg/mL (≈ 82.2 µM)
MIC (Escherichia coli): 25 µg/mL (≈ 82.2 µM)
SMILES: O=[N+]([O-])c1ccc(-c2nnc3n2NC(c2ccc[nH]2)S3)o1 (stereo unspecified)
MBC (Staphylococcus aureus): 200 µg/mL (≈ 657 µM)
MBC (Escherichia coli): 200 µg/mL (≈ 657 µM)

MIC (Staphylococcus aureus): 25 µg/mL (≈ 81.9 µM)
MIC (Escherichia coli): 25 µg/mL (≈ 81.9 µM)
SMILES: O=[N+]([O-])c1ccc(-c2nnc3n2NC(c2ccco2)S3)o1 (stereo unspecified)
MBC (Staphylococcus aureus): 200 µg/mL (≈ 655 µM)
MBC (Escherichia coli): 200 µg/mL (≈ 655 µM)

MIC (Staphylococcus aureus): 25 µg/mL (≈ 68.2 µM)
MIC (Escherichia coli): 50 µg/mL (≈ 136 µM)
SMILES: O=[N+]([O-])c1ccc(-c2nnc3n2NC(c2ccc([N+](=O)[O-])s2)S3)o1 (stereo unspecified)
MBC (Staphylococcus aureus): 200 µg/mL (≈ 546 µM)
MBC (Escherichia coli): 200 µg/mL (≈ 546 µM)

MIC (Staphylococcus aureus): 25 µg/mL (≈ 89.2 µM)
MIC (Escherichia coli): 25 µg/mL (≈ 89.2 µM)
SMILES: CCNc1nn2c(-c3ccc([N+](=O)[O-])o3)nnc2s1
MBC (Staphylococcus aureus): 100 µg/mL (≈ 357 µM)
MBC (Escherichia coli): 200 µg/mL (≈ 714 µM)

MIC (Staphylococcus aureus): 25 µg/mL (≈ 70.2 µM)
MIC (Escherichia coli): 25 µg/mL (≈ 70.2 µM)
SMILES: CCc1ccc(Nc2nn3c(-c4ccc([N+](=O)[O-])o4)nnc3s2)cc1
MBC (Staphylococcus aureus): 50 µg/mL (≈ 140 µM)
MBC (Escherichia coli): 50 µg/mL (≈ 140 µM)
IC50 (HepG2): 3.78 µg/mL (≈ 10.6 µM)
IC50 (HCT-116): 6.65 µg/mL (≈ 18.7 µM)

MIC (Staphylococcus aureus): 100 µg/mL (≈ 306 µM)
MIC (Escherichia coli): 50 µg/mL (≈ 153 µM)
SMILES: O=[N+]([O-])c1ccc(-c2nnc3n2N=C(c2ccccc2)CS3)o1
MBC (Staphylococcus aureus): 200 µg/mL (≈ 611 µM)
MBC (Escherichia coli): 200 µg/mL (≈ 611 µM)

MIC (Staphylococcus aureus): 25 µg/mL (≈ 69.1 µM)
MIC (Escherichia coli): 25 µg/mL (≈ 69.1 µM)
SMILES: O=[N+]([O-])c1ccc(-c2nnc3n2N=C(c2ccc(Cl)cc2)CS3)o1
MBC (Staphylococcus aureus): 200 µg/mL (≈ 553 µM)
MBC (Escherichia coli): 200 µg/mL (≈ 553 µM)

MIC (Staphylococcus aureus): 25 µg/mL (≈ 61.5 µM)
MIC (Escherichia coli): 25 µg/mL (≈ 61.5 µM)
SMILES: O=[N+]([O-])c1ccc(-c2nnc3n2N=C(c2ccc(Br)cc2)CS3)o1
MBC (Staphylococcus aureus): 200 µg/mL (≈ 492 µM)
MBC (Escherichia coli): 200 µg/mL (≈ 492 µM)

MIC (Staphylococcus aureus): 50 µg/mL (≈ 140 µM)
MIC (Escherichia coli): 25 µg/mL (≈ 70 µM)
SMILES: COc1ccc(C2=Nn3c(nnc3-c3ccc([N+](=O)[O-])o3)SC2)cc1
MBC (Staphylococcus aureus): 200 µg/mL (≈ 560 µM)
MBC (Escherichia coli): 200 µg/mL (≈ 560 µM)
